For 8 compounds, IC50, EC50 and Activity results are on record in ChEMBL document CHEMBL1149285, “Identification of novel parasitic cysteine protease inhibitors using virtual screening. 1. The ChemBridge database” (J Med Chem, 2004).

In one data set the target is T1, Falcipain 2 (Plasmodium falciparum, UniProt Q9N6S8).
T1 sequence (Q9N6S8 whole entry): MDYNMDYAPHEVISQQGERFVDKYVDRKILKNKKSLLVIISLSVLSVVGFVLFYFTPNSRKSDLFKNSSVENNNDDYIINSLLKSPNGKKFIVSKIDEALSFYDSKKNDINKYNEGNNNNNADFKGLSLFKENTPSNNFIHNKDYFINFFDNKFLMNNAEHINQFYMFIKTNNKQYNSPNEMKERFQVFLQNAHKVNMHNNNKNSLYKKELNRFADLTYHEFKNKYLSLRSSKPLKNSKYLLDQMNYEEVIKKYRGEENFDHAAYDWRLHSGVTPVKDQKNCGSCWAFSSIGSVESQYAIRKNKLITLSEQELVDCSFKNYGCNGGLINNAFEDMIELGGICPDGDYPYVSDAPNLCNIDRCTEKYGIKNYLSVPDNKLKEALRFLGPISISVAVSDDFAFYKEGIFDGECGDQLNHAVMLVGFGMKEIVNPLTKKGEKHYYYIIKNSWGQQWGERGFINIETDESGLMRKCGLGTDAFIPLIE
Briefly: Inhibition of Plasmodium falciparum recombinant falcipain-2. In short, it runs like this:
(§1)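 Equal amounts of recombinant enzyme preincubated 30 min at room temperature with serial inhibitor dilutions from DMSO stocks (DMSO at most 1% in assay) in 100 mM sodium acetate pH 5.5, 10 mM dithiothreitol. Z-Leu-Arg-AMC then added to 25 μM final; fluorescence followed 15 min at room temperature. IC50 taken from percent activity versus concentration plots.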

Data set [1] deals with T2, Cysteine protease falcipain-3 (Plasmodium falciparum, UniProt Q9NBA7).
T2 sequence (Q9NBA7 whole entry): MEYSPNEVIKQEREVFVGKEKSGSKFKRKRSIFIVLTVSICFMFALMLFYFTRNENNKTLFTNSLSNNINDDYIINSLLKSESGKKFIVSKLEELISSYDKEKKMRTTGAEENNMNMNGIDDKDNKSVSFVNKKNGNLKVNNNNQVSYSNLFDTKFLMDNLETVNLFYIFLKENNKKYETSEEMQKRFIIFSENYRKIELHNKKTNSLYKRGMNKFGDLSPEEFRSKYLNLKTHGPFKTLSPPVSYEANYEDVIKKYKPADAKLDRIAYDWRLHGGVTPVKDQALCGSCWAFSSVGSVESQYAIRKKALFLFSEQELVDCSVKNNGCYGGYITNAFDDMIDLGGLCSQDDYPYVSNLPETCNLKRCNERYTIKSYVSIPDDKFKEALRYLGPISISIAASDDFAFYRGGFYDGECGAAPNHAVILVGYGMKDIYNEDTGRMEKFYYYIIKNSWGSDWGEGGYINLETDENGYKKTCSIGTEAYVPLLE
The experiment in a line: Inhibition of Plasmodium falciparum recombinant falcipain-3. Summed up:
as §1

Data set [2] has as its system Plasmodium falciparum. The experiment in a line: Antiplasmodial activity against chloroquine-sensitive Plasmodium falciparum D6 after 48 hrs as LDH reporter activity. Type of data set: functional, organism-based. The note with it: D6, 48 h. In short, it runs like this: (§2)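 Asynchronous P. falciparum cultures (2% hematocrit, 2% parasitemia) were exposed to compound dilutions prepared in DMSO. They were incubated 48 h at 37 °C in a humidified chamber under 90% N2, 5% CO2, 5% O2. Growth was read as parasite lactate dehydrogenase activity using Malstat reagent. Medium-only and erythrocyte-only wells were included, with chloroquine and artemisinin as positive and DMSO as negative controls.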

For data set [3], the system named is Plasmodium falciparum. Briefly: Antiplasmodial activity against chloroquine-resistant Plasmodium falciparum W2 as LDH activity after 48 hrs. Format: functional, organism-based. To be noted: W2, 48 h. Summed up:
as §2

The target of another data set is T3, Cysteine protease (Leishmania donovani, UniProt Q95WR6).
T3 sequence (Q95WR6 whole entry): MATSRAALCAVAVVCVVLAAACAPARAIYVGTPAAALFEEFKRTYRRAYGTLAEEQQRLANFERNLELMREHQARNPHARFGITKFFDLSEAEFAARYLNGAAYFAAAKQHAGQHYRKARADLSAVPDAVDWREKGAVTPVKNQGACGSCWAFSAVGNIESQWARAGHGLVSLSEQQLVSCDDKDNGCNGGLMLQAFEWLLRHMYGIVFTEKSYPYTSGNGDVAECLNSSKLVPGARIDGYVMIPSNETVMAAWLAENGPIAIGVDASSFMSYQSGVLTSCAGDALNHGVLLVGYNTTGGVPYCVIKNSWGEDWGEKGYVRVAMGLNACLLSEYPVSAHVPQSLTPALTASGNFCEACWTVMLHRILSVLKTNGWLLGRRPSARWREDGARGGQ
The experiment in a line: (§3) Inhibition of Leishmania donovani cysteine protease.

In a further data set the test system is Leishmania donovani. Briefly: Antileishmanial activity against Leishmania donovani promastigotes after 72 hrs by Alamar blue assay. Format: functional, organism-based. In short, it runs like this: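 L. donovani promastigote culture at 2 × 10⁶ cells/mL given diluted compounds, incubated 72 h at 26 °C; growth read by Alamar blue. Pentamidine and amphotericin B as reference agents; IC50 computed from growth inhibition curve.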
A general note: Alamar Blue is a resazurin reagent that responds to reducing activity.

For data set [4], the system named is Vero. Briefly: Cytotoxicity against Vero cells at 23.8 ug/mL by Neutral red assay. Type of data set: cell-based. The note with it: chlorocebus sabaeus. In short, it runs like this:
(§4)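 VERO monkey kidney […] exposed to compounds alongside the antiparasitic assays, viability by Neutral Red uptake; highest concentration tested 23.8 μg/mL; IC50 computed from growth inhibition curve.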

The test system of data set [5] is Vero. The experiment in a line: Cytotoxicity against Vero cells by Neutral red assay. Type of data set: cell-based. The note with it: chlorocebus sabaeus. In short, it runs like this: as §4
Data set [6] addresses T4, Cysteine protease (Leishmania donovani) (UniProt Q95WR6).
T4 sequence (whole entry): T3 sequence (Q95WR6 whole entry)
The description is as §3.

Molecules are shown by their SMILES. Calls of active or inactive are those of the source. The calls are words filed in the database; no cut-off is given here.

As a reminder, the IC50 is the point on the concentration scale where inhibition reaches its midpoint. Broadly, the EC50 is the concentration giving half of the maximal effect. A lower EC50 goes with higher potency in that assay.

Take `O=C(O)c1ccccc1N/N=C/c1ccc(/C=N/Nc2ccccc2C(=O)O)cc1`: the IC50 came to 1 µM on Falcipain 2, 4.9 µM in data set [1] and 72 µM at Cysteine protease. In addition, the EC50 in the data set on Plasmodium falciparum [2] amounted to 34.8 µM; with Plasmodium falciparum [3] it was 41 µM. In the data set on Leishmania donovani, the outcome was inactive. Also, the Activity result with Vero [4] was “Non-toxic”.
`CC(C)CC(=O)N[C@H](C(=O)N[C@H](C(=O)N[C@@H](CC(C)C)[C@@H](O)CC(=O)N[C@@H](C)C(=O)N[C@@H](CC(C)C)[C@@H](O)CC(=O)O)C(C)C)C(C)C` [PEPSTATIN] displayed a concentration for half-maximal inhibition (IC50) on Cysteine protease of 0.16 µM.
On to `O=C(Cn1nnc(-c2ccccc2)n1)N/N=C1\C(=O)Nc2ccccc21`, for which the IC50 was 27.3 µM at Falcipain 2, over 50 µM in data set [1] and 130 µM against Cysteine protease. Also, the EC50 is 68.5 µM with Plasmodium falciparum [2] and 43.2 µM in the data set with Plasmodium falciparum [3]. The outcome in the data set with Leishmania donovani was inactive. The Activity result in the data set with Vero [4] was “Non-toxic”.
For the compound `O=C(CN1C(=O)/C(=N\NC(=O)c2ccncc2)c2ccccc21)Nc1ccccc1`, the results for the IC50 (on Falcipain 2; in data set [1]; on Cysteine protease) were 40.9 µM, 62.2 µM and 62.6 µM, respectively. Also, the results for the concentration giving a half-maximal response (EC50) in the data set with Plasmodium falciparum [2] and in the data set on Plasmodium falciparum [3] were 56.3 µM and 59.6 µM, respectively. In the data set on Leishmania donovani, the outcome was inactive. Further, the Activity entry in the data set on Vero [4] is “Non-toxic”.
Turning to `Oc1cccc(/C=N\c2cccc3c(/N=C/c4cccc(O)c4O)cccc23)c1O`, the IC50 turned out to be 4.6 µM at Falcipain 2; 5.8 µM in [1]; 113 µM on Cysteine protease; 8.8 µM with Leishmania donovani; 28.9 µM in the data set on Vero [5]. In addition, the concentration for a half-maximal effect (EC50) in the data set with Plasmodium falciparum [2] stood at 6.9 µM; in the data set on Plasmodium falciparum [3], 6.6 µM.
For the compound `Oc1ccc(/C=N/c2ccc(/N=C/c3ccc(O)cc3O)c(Cl)c2)c(O)c1`, the IC50 on Falcipain 2 worked out at 2.1 µM; in data set [1], 7.5 µM; against Cysteine protease, 65.3 µM. Further, the concentration for a half-maximal effect (EC50) with Plasmodium falciparum [2] is 12.3 µM; in the data set with Plasmodium falciparum [3] it was 20.9 µM. In addition, the result in the data set on Leishmania donovani was inactive. Also, in the data set on Vero [4], the Activity entry is listed as “Non-toxic”.
For the compound `O=C(Cc1nnc(NC(=O)c2ccccc2)s1)N/N=C\c1ccc(O)c(O)c1`, the figures for the IC50 (at Falcipain 2; in data set [1]) were 31.1 µM and over 50 µM, respectively. The concentration for a half-maximal effect (EC50) in the data set on Plasmodium falciparum [2] and with Plasmodium falciparum [3] was over 59.9 µM in each case. The result (in data set [6]; in the data set with Leishmania donovani) was inactive. Besides, the Activity entry in the data set on Vero [4] is given as “Non-toxic”.
`Cc1cccc(NC(=O)CCC(=O)N/N=C/c2cc(Cl)ccc2O)c1`: the IC50 at Falcipain 2 amounted to 7.5 µM; in [1], 5.4 µM. In addition, the EC50 with Plasmodium falciparum [2] amounted to 13.5 µM; in the data set with Plasmodium falciparum [3], 12.1 µM. Moreover, the result (in [6]; with Leishmania donovani) was inactive. Also, the Activity entry in the data set on Vero [4] is listed as “Non-toxic”.
